The record followed here is ChEMBL document CHEMBL3046184, “New analogues of (E)-β-farnesene with insecticidal activity and binding affinity to aphid odorant-binding proteins” (J Agric Food Chem, 2011).

Calls of active or inactive are those of the source. The calls are words filed in the database; no cut-off is given here.

Assay [1] in a line: Displacement of fluorescent probe 1-NPN from Acyrthosiphon pisum (pea aphid) recombinant OBP2 by competitive binding assay.
In assay [2] the target is T1, Odorant-binding protein 3 (Acyrthosiphon pisum) (UniProt C1KUY3).
T1 sequence (whole entry): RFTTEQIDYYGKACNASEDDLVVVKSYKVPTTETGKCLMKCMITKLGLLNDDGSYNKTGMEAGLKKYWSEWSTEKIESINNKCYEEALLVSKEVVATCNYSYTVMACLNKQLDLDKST
Description: Displacement of fluorescent probe 1-NPN from Acyrthosiphon pisum (pea aphid) recombinant OBP3 by competitive binding assay. The essentials:
(§1)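 Recombinant A. pisum OBP and the probe 1-NPN were each at 2 μM in 50 mM Tris-HCl, titrated with competitor to 2-16 μM final. Excitation was at 337 nm, with emission recorded at 380-450 nm and intensity read at the maximum (406-409 nm). The IC50 was taken as the concentration halving initial fluorescence, and Ki = IC50/(1+[1-NPN]/K1-NPN) using free 1-NPN.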

Assay [3] addresses T2, Odorant-binding protein 1 (Acyrthosiphon pisum) (UniProt C1KUY1).
T2 sequence (whole entry): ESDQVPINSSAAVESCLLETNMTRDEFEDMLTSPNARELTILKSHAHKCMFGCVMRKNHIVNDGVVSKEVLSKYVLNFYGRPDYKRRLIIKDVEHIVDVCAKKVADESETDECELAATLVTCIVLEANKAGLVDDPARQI
Nature of the assay: Displacement of fluorescent probe 1-NPN from Acyrthosiphon pisum (pea aphid) recombinant OBP1 by competitive binding assay. The essentials: as §1

Another assay has as its system Aphis gossypii. Nature of the assay: Insecticidal activity against 3 day old Aphis gossypii (cotton aphid) in compound treated cabbage leaves at 600 microg/mL at 24 to 26 degC for 24 hr. The format is functional, organism-based. The essentials:
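Compound was dissolved in acetone/methanol/water (1:1:18). Cabbage leaves (~5 cm) bearing aphids were dipped for 5 s and air-dried, then held in Petri dishes. Dead aphids were counted. Solvent served as the negative control and thiacloprid as the positive reference.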

On to `CC(C)=CCC/C(C)=C/COC(=O)c1ccc(Br)cc1`, for which the result (in assay [1]; in assay [2]; in assay [3]; with Aphis gossypii) was Active.
For `CC(C)=CCC/C(C)=C/COC(=O)c1cc(-c2ccccc2)nn1C(C)(C)C`, the outcome in the assay with Aphis gossypii was Active.
In the case of `CC(C)=CCC/C(C)=C/COC(=O)c1cc(-c2ccccc2)nn1-c1ccc([N+](=O)[O-])cc1`, the result in assay [1], in assay [2] and in assay [3] was Active.
As to `CCCc1cc(C(=O)OC/C=C(\C)CCC=C(C)C)n(C(C)(C)C)n1`, the outcome in assay [2] was Active.
For the compound `CC(C)=CCC/C(C)=C/COC(=O)c1cc(C(C)C)nn1-c1ccc([N+](=O)[O-])cc1`, the result in assay [1], in assay [2] and in assay [3] was Active.
In the case of `N#C/N=C1\SCCN1Cc1ccc(Cl)nc1`, in assay [2], the result was Active.
On the same count and under the same terms, under `CC(C)=CCC/C(C)=C/COC(=O)c1cc(C)nn1C(C)(C)C` stands “Active”.
As to `CC(C)=CCC/C(C)=C/COC(=O)c1c(F)cccc1F`, the outcome in assay [1], in assay [2] and in assay [3] was Active.
With `CC(C)=CCC/C(C)=C/COC(=O)c1cc(C(C)C)nn1C(C)(C)C`, the result in assay [2] was Active.
Take `CC(C)=CCC/C(C)=C/COC(=O)c1cc(-c2ccccc2)nn1-c1ccccc1`: the result in the assay with Aphis gossypii was Active.
